According to ChEMBL document CHEMBL5329146, “Thiourea derivatives containing 4-arylthiazoles and d-glucose moiety: design, synthesis, antimicrobial activity evaluation, and molecular docking/dynamics simulations” (RSC Med Chem, 2023):
Converted amounts (≈) assume the structure as drawn.

Experiments:
Bacillus subtilis = test: Antibacterial activity against Bacillus subtilis assessed as inhibition of visible bacterial growth incubated for 18 to 20 hrs by microbroth dilution method; assay type: functional; conditions: time 18-20 hrs
Method in brief: (§1)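 Inoculum was a 4–6 h broth culture adjusted to 0.5 McFarland turbidity and diluted to a final 5 × 10^5 CFU mL−1. Plates were incubated at 35 °C for 18–20 h. MIC was the lowest concentration giving complete inhibition of visible growth. Run three times.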

Clostridioides difficile = test: Antibacterial activity against Clostridium difficile assessed as inhibition of visible bacterial growth incubated for 18 to 20 hrs by microbroth dilution method; assay type: functional; conditions: time 18-20 hrs
Staphylococcus aureus = test: Antibacterial activity against Staphylococcus aureus assessed as inhibition of visible bacterial growth incubated for 18 to 20 hrs by microbroth dilution method; assay type: functional; conditions: time 18-20 hrs; method in brief: as §1
[1] = tested on: Staphylococcus epidermidis; test: Antibacterial activity against Staphylococcus epidermidis assessed as inhibition of visible bacterial growth incubated for 18 to 20 hrs by microbroth dilution method; assay type: functional; conditions: time 18-20 hrs; method in brief: as §1
Streptococcus pneumoniae = test: Antibacterial activity against Streptococcus pneumoniae assessed as inhibition of visible bacterial growth incubated for 18 to 20 hrs by microbroth dilution method; assay type: functional; conditions: time 18-20 hrs
Escherichia coli = test: Antibacterial activity against Escherichia coli assessed as inhibition of visible bacterial growth incubated for 18 to 20 hrs by microbroth dilution method; assay type: functional; conditions: time 18-20 hrs; method in brief: as §1
Klebsiella pneumoniae = test: Antibacterial activity against Klebsiella pneumoniae assessed as inhibition of visible bacterial growth incubated for 18 to 20 hrs by microbroth dilution method; assay type: functional; conditions: time 18-20 hrs; method in brief: as §1
Pseudomonas aeruginosa = test: Antibacterial activity against Pseudomonas aeruginosa assessed as inhibition of visible bacterial growth incubated for 18 to 20 hrs by microbroth dilution method; assay type: functional; conditions: time 18-20 hrs; method in brief: as §1
Salmonella typhimurium = test: Antibacterial activity against Salmonella typhimurium assessed as inhibition of visible bacterial growth incubated for 18 to 20 hrs by microbroth dilution method; assay type: functional, Salmonella enterica subsp. enterica serovar Typhimurium; conditions: Salmonella enterica; time 18-20 hrs; method in brief: as §1
Aspergillus niger = test: Antifungal activity against Aspergillus niger assessed as inhibition of fungal growth incubated for 72 hrs by agar dilution method; assay type: functional
Method in brief: (§2)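 Agar dilution on Sabouraud dextrose agar, with compound solutions at 400 down to 0.78 μg mL−1 (twofold series). Fungal suspensions containing […] were applied to agar plates serially diluted with test compound. Plates were incubated at 35 °C, and MIC was read after 72 h. Experiments were performed three times.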

Aspergillus flavus = test: Antifungal activity against Aspergillus flavus assessed as inhibition of fungal growth incubated for 72 hrs by agar dilution method; assay type: functional; method in brief: as §2
Candida albicans = test: Antifungal activity against Candida albicans assessed as inhibition of fungal growth incubated for 72 hrs by agar dilution method; assay type: functional; method in brief: as §2
Saccharomyces cerevisiae = test: Antifungal activity against Saccharomyces cerevisiae assessed as inhibition of fungal growth incubated for 72 hrs by agar dilution method; assay type: functional; method in brief: as §2
Fusarium oxysporum = test: Antifungal activity against Fusarium oxysporum assessed as inhibition of fungal growth incubated for 72 hrs by agar dilution method; assay type: functional; method in brief: as §2
DNA gyrase = DNA gyrase (Staphylococcus aureus, UniProt P0A0K8+P20831); test: Inhibition of Staphylococcus aureus DNA gyrase incubated for 30 mins in presence of relaxed plasmid DNA by supercoiling based gel electrophoresis analysis; assay type: protein-complex assay
Topoisomerase IV = Topoisomerase IV (Staphylococcus aureus, UniProt P0C1S7+P0C1U9); test: Inhibition of Staphylococcus aureus DNA topoisomerase 4 using supercoiled plasmid DNA as substrate; assay type: protein-complex assay
Dihydrofolate reductase = Dihydrofolate reductase (Staphylococcus aureus, UniProt P0A017); test: Inhibition of Staphylococcus aureus DHFR preincubated for 5 mins followed by dihydrofolic acid addition and measured for 10 mins by absorbance based assay
Dihydrofolate reductase, sequence (P0A017 whole entry): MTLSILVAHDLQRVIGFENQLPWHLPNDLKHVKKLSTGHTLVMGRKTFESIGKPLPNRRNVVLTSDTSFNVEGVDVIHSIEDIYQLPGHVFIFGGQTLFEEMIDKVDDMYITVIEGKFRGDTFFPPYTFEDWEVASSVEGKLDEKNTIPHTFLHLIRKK

Topoisomerase IV, sequence (P0C1U9 whole entry): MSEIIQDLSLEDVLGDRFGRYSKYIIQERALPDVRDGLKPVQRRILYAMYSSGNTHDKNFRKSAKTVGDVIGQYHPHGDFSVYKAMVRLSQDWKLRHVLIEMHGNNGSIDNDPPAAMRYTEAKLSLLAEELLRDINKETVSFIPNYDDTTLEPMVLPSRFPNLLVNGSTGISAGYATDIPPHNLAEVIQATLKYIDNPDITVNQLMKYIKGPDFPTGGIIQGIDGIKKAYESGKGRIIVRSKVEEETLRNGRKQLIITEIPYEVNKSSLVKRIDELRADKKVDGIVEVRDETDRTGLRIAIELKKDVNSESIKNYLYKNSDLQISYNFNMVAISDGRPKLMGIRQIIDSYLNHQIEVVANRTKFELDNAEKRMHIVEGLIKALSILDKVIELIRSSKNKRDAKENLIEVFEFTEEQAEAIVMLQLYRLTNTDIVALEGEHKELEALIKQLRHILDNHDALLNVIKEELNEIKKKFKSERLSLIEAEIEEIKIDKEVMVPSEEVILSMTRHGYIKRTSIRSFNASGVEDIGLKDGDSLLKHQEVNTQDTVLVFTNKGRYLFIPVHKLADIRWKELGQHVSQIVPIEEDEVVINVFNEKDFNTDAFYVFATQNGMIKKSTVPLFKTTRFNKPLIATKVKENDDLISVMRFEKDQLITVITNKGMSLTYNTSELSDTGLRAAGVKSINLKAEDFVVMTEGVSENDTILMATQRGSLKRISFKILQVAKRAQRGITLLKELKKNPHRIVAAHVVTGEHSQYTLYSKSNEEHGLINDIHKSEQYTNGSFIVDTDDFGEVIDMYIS
Topoisomerase IV, sequence (P0C1S7 whole entry): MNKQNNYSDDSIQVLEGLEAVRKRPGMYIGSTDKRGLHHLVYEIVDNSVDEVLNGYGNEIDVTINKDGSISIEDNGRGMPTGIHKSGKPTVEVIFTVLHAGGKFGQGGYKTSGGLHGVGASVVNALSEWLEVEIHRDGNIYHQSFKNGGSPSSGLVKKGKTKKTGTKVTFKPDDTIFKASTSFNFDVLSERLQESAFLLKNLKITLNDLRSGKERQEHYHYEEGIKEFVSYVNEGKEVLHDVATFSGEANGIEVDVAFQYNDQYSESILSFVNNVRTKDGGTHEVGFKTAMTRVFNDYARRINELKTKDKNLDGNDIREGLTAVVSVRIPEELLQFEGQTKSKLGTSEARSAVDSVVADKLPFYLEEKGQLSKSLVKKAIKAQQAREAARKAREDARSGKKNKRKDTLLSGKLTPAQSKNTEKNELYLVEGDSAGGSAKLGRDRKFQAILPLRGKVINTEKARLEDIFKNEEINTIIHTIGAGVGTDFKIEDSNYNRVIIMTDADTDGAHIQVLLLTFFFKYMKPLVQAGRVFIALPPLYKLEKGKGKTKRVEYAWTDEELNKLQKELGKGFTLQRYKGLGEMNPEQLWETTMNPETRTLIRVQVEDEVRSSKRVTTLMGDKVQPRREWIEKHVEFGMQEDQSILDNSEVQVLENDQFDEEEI
DNA gyrase, sequence (P0A0K8 whole entry): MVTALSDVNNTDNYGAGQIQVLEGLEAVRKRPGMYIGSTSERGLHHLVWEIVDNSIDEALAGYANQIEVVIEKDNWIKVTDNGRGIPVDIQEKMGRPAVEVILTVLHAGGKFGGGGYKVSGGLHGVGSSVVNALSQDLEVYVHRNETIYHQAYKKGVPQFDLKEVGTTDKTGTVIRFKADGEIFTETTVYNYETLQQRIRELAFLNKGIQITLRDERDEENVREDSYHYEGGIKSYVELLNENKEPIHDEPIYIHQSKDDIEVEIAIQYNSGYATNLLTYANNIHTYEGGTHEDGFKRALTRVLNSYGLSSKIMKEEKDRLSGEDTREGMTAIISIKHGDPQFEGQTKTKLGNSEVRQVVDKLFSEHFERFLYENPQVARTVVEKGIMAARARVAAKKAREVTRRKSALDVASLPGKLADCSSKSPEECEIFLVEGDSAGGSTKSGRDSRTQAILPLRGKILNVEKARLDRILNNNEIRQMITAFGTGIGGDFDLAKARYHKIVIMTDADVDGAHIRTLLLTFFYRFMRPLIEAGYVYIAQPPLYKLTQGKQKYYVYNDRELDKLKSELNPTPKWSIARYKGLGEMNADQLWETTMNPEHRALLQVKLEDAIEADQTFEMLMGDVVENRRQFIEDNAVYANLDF
DNA gyrase, sequence (P20831 whole entry): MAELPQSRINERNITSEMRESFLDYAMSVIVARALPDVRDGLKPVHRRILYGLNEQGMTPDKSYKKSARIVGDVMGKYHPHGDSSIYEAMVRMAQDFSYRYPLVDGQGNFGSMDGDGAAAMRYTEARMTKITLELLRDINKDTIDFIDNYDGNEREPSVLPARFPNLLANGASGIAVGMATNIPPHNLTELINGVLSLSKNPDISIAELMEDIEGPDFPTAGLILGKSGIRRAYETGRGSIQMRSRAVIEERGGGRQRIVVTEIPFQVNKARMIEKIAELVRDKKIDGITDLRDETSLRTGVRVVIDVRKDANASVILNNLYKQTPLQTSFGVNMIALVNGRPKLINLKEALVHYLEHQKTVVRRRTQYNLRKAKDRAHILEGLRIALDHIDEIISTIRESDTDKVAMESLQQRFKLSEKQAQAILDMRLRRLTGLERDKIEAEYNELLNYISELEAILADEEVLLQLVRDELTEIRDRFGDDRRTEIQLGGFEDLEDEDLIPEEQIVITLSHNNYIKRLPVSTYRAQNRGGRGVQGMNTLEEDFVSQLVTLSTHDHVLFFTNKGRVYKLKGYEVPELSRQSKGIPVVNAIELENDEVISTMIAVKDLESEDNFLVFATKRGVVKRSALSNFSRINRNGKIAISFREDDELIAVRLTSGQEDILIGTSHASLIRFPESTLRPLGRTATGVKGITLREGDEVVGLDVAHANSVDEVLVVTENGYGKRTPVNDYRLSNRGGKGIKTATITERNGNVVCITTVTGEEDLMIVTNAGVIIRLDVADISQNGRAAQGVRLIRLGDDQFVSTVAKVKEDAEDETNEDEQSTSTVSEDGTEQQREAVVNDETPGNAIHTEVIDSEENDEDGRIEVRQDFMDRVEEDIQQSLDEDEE

| Structure (SMILES) | MIC (Bacillus subtilis) [µg/mL] | MIC (Clostridioides difficile) [µg/mL] | MIC (Staphylococcus aureus) [µg/mL] | MIC [1] [µg/mL] | MIC (Streptococcus pneumoniae) [µg/mL] | MIC (Escherichia coli) [µg/mL] | MIC (Klebsiella pneumoniae) [µg/mL] | MIC (Pseudomonas aeruginosa) [µg/mL] | MIC (Salmonella typhimurium) [µg/mL] | MIC (Aspergillus niger) [µg/mL] | MIC (Aspergillus flavus) [µg/mL] | MIC (Candida albicans) [µg/mL] | MIC (Saccharomyces cerevisiae) [µg/mL] | MIC (Fusarium oxysporum) [µg/mL] | IC50 (DNA gyrase) [nM] | IC50 (Topoisomerase IV) [nM] | IC50 (Dihydrofolate reductase) [nM] |
| --- | --- | --- | --- | --- | --- | --- | --- | --- | --- | --- | --- | --- | --- | --- | --- | --- | --- |
| CC(=O)OC[C@H]1O[C@@H](NC(=S)Nc2nc(-c3ccc(Br)cc3)cs2)[C@H](OC(C)=O)[C@@H](OC(C)=O)[C@@H]1OC(C)=O | 3.12 (≈ 4.85 µM) | 6.25 (≈ 9.7 µM) | 12.5 (≈ 19.4 µM) | 25 (≈ 38.8 µM) | 50 (≈ 77.6 µM) | 1.56 (≈ 2.42 µM) | 6.25 (≈ 9.7 µM) | 100 (≈ 155 µM) | 0.78 (≈ 1.21 µM) | 50 (≈ 77.6 µM) | 3.12 (≈ 4.85 µM) | 50 (≈ 77.6 µM) | 25 (≈ 38.8 µM) | 0.78 (≈ 1.21 µM) | – | – | – |
| CC(=O)OC[C@H]1O[C@@H](NC(=S)Nc2nc(-c3ccccc3)cs2)[C@H](OC(C)=O)[C@@H](OC(C)=O)[C@@H]1OC(C)=O | 25 (≈ 44.2 µM) | 50 (≈ 88.4 µM) | 200 (≈ 354 µM) | 0.78 (≈ 1.38 µM) | 25 (≈ 44.2 µM) | 100 (≈ 177 µM) | 25 (≈ 44.2 µM) | 6.25 (≈ 11 µM) | 400 (≈ 707 µM) | 0.78 (≈ 1.38 µM) | 50 (≈ 88.4 µM) | 3.12 (≈ 5.52 µM) | 1.56 (≈ 2.76 µM) | 6.25 (≈ 11 µM) | – | – | – |
| CN[C@H](CC(C)C)C(=O)N[C@H]1C(=O)N[C@@H](CC(N)=O)C(=O)N[C@H]2C(=O)N[C@H]3C(=O)N[C@H](C(=O)N[C@H](C(=O)O)c4cc(O)cc(O)c4-c4cc3ccc4O)[C@H](O)c3ccc(c(Cl)c3)Oc3cc2cc(c3O[C@@H]2O[C@H](CO)[C@@H](O)[C@H](O)[C@H]2O[C@H]2C[C@](C)(N)[C@H](O)[C@H](C)O2)Oc2ccc(cc2Cl)[C@H]1O [VANCOMYCIN] | 1.56 (≈ 1.08 µM) | 1.56 (≈ 1.08 µM) | 1.56 (≈ 1.08 µM) | 0.78 (≈ 0.538 µM) | 1.56 (≈ 1.08 µM) | – | – | – | – | – | – | – | – | – | – | – | – |
| COc1ccc(-c2csc(NC(=S)N[C@@H]3O[C@H](COC(C)=O)[C@@H](OC(C)=O)[C@H](OC(C)=O)[C@H]3OC(C)=O)n2)cc1[N+](=O)[O-] | 50 (≈ 78 µM) | 200 (≈ 312 µM) | 0.78 (≈ 1.22 µM) | 50 (≈ 78 µM) | 6.25 (≈ 9.76 µM) | 200 (≈ 312 µM) | 0.78 (≈ 1.22 µM) | 0.78 (≈ 1.22 µM) | 50 (≈ 78 µM) | 100 (≈ 156 µM) | 1.56 (≈ 2.44 µM) | 12.5 (≈ 19.5 µM) | 200 (≈ 312 µM) | 25 (≈ 39 µM) | 1250 | 67300 | 130 |
| CC(=O)OC[C@H]1O[C@@H](NC(=S)Nc2nc(-c3cccc([N+](=O)[O-])c3)cs2)[C@H](OC(C)=O)[C@@H](OC(C)=O)[C@@H]1OC(C)=O | 6.25 (≈ 10.2 µM) | 0.78 (≈ 1.28 µM) | 6.25 (≈ 10.2 µM) | 12.5 (≈ 20.5 µM) | 0.78 (≈ 1.28 µM) | 0.78 (≈ 1.28 µM) | 3.12 (≈ 5.12 µM) | 3.12 (≈ 5.12 µM) | 3.12 (≈ 5.12 µM) | 3.12 (≈ 5.12 µM) | 0.78 (≈ 1.28 µM) | 100 (≈ 164 µM) | 6.25 (≈ 10.2 µM) | 50 (≈ 81.9 µM) | – | – | – |
| OC(Cn1cncn1)(Cn1cncn1)c1ccc(F)cc1F [FLUCONAZOLE] | – | – | – | – | – | – | – | – | – | 1.56 (≈ 5.09 µM) | 0.78 (≈ 2.55 µM) | 0.78 (≈ 2.55 µM) | 0.78 (≈ 2.55 µM) | 0.78 (≈ 2.55 µM) | – | – | – |
| COc1ccc(-c2csc(NC(=S)N[C@@H]3O[C@H](COC(C)=O)[C@@H](OC(C)=O)[C@H](OC(C)=O)[C@H]3OC(C)=O)n2)cc1 | 400 (≈ 672 µM) | 3.12 (≈ 5.25 µM) | 1.56 (≈ 2.62 µM) | 100 (≈ 168 µM) | 3.12 (≈ 5.25 µM) | 3.12 (≈ 5.25 µM) | 1.56 (≈ 2.62 µM) | 12.5 (≈ 21 µM) | 6.25 (≈ 10.5 µM) | 6.25 (≈ 10.5 µM) | 6.25 (≈ 10.5 µM) | 0.78 (≈ 1.31 µM) | 12.5 (≈ 21 µM) | 12.5 (≈ 21 µM) | 1370 | 79200 | 170 |
| CCc1ccc(-c2csc(NC(=S)N[C@@H]3O[C@H](COC(C)=O)[C@@H](OC(C)=O)[C@H](OC(C)=O)[C@H]3OC(C)=O)n2)cc1 | 0.78 (≈ 1.31 µM) | 400 (≈ 674 µM) | 400 (≈ 674 µM) | 6.25 (≈ 10.5 µM) | 100 (≈ 168 µM) | 12.5 (≈ 21.1 µM) | 50 (≈ 84.2 µM) | 25 (≈ 42.1 µM) | 100 (≈ 168 µM) | 200 (≈ 337 µM) | 200 (≈ 337 µM) | 6.25 (≈ 10.5 µM) | 400 (≈ 674 µM) | 400 (≈ 674 µM) | – | – | – |
| CC(=O)OC[C@H]1O[C@@H](NC(=S)Nc2nc(-c3ccc(Cl)cc3)cs2)[C@H](OC(C)=O)[C@@H](OC(C)=O)[C@@H]1OC(C)=O | 12.5 (≈ 20.8 µM) | 12.5 (≈ 20.8 µM) | 3.12 (≈ 5.21 µM) | 3.12 (≈ 5.21 µM) | 400 (≈ 667 µM) | 50 (≈ 83.3 µM) | 12.5 (≈ 20.8 µM) | 200 (≈ 333 µM) | 12.5 (≈ 20.8 µM) | 25 (≈ 41.7 µM) | 25 (≈ 41.7 µM) | 25 (≈ 41.7 µM) | 3.12 (≈ 5.21 µM) | 3.12 (≈ 5.21 µM) | 2820 | 68700 | 230 |
| O=C(O)c1cn(C2CC2)c2cc(N3CCNCC3)c(F)cc2c1=O [CIPROFLOXACIN] | 3.12 (≈ 9.43 µM) | – | 3.12 (≈ 9.43 µM) | 3.12 (≈ 9.43 µM) | – | – | 1.56 (≈ 4.71 µM) | 1.56 (≈ 4.71 µM) | 1.56 (≈ 4.71 µM) | – | – | – | – | – | – | – | – |
| Clc1ccc(COC(Cn2ccnc2)c2ccc(Cl)cc2Cl)c(Cl)c1 (configuration not stated) [MICONAZOLE] | – | – | – | – | – | – | – | – | – | 1.56 (≈ 3.75 µM) | 1.56 (≈ 3.75 µM) | 3.12 (≈ 7.51 µM) | 3.12 (≈ 7.51 µM) | 3.12 (≈ 7.51 µM) | – | – | – |
| CC(=O)OC[C@H]1O[C@@H](NC(=S)Nc2nc(-c3ccc(C)cc3)cs2)[C@H](OC(C)=O)[C@@H](OC(C)=O)[C@@H]1OC(C)=O | 100 (≈ 173 µM) | 25 (≈ 43.1 µM) | 25 (≈ 43.1 µM) | 400 (≈ 690 µM) | 12.5 (≈ 21.6 µM) | 6.25 (≈ 10.8 µM) | 200 (≈ 345 µM) | 50 (≈ 86.3 µM) | 25 (≈ 43.1 µM) | 12.5 (≈ 21.6 µM) | 12.5 (≈ 21.6 µM) | 400 (≈ 690 µM) | 0.78 (≈ 1.35 µM) | 200 (≈ 345 µM) | – | – | – |
